*1 amine or outer side, *2 acyl side, *3 side chain or, on linkers, in order; H or OH if unused. Where a SMILES comes first, the peptide text is derived from it. [ ]: non-standard residue; d: D form. The star is where a group is joined. X1 = O=C([C@H](Cc1ccccc1)OC[C@@H]1CCCN1[*:1])[*:2]; X2 = CC(CN[*:1])CC(N)C(O)CC(=O)[*:2]; NHCH2(2-pyridyl) = c1ccc(CN*)nc1; Boc = CC(C)(C)OC(=O)*; For = O=C*

For 18 molecules, Remaining and IC50 results are on record in ChEMBL document CHEMBL1124066, “Renin inhibitors containing psi[CH2O] pseudopeptide inserts” (J Med Chem, 1988).

The first test has as its target Chymotrypsinogen A (Bos taurus) (UniProt P00766). Description: % compound remaining at 60 min in presence of degradative […] (in vitro). A digest of the protocol: (§1)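 Enzyme stocks were made in 50 mM Tris-HCl pH 7.5 (stock chymotrypsin 25 units/mL; elastase and carboxypeptidase Y 50 units/mL). Peptide at 0.8 mg/mL in 10% DMSO/Tris received 5 µL enzyme per 0.25 mL and was incubated at 37 °C for 0 or 60 min, then quenched with HPLC solvent B. Reverse-phase HPLC used an acetonitrile gradient. The 204 nm peak height was compared with the 0-min control. Incubations were run in triplicate, each assayed in duplicate.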
For the molecule `CC(C)[C@H](NC(=O)[C@H](Cc1ccccc1)NC(=O)[C@H](Cc1ccccc1)NC(=O)[C@H](Cc1ccccc1)NC(=O)[C@H](Cc1c[nH]cn1)NC(=O)[C@H](Cc1ccccc1)NC(=O)[C@@H]1CCCN1C(=O)[C@H](Cc1c[nH]cn1)NC(=O)[C@@H]1CCCN1)C(=O)N[C@@H](Cc1ccc(O)cc1)C(=O)N[C@@H](CCCCN)C(=O)O` [RIP] (H-PHPFHFFFVYK-OH), the Remaining is 3%.

The species named for the next test is Homo sapiens. The test can be described thus: % compound remaining at 60 min in presence of degradative enzyme elastase (in vitro). In kind it is functional. The gist of the method:
as §1
Regarding `CC(C)[C@H](NC(=O)[C@H](Cc1ccccc1)NC(=O)[C@H](Cc1ccccc1)NC(=O)[C@H](Cc1c[nH]cn1)NC(=O)[C@H](Cc1ccccc1)NC(=O)[C@@H]1CCCN1C(=O)[C@H](Cc1c[nH]cn1)NC(=O)[C@@H]1CCCN1)C(=O)N[C@@H](Cc1ccc(O)cc1)C(=O)N[C@@H](CCCCN)C(=O)O` [RIP] (H-PHPFHFFVYK-OH), the Remaining amounted to 13%.

The target in the next test is T1, Renin (Homo sapiens, UniProt P00797).
T1 sequence (P00797 whole entry): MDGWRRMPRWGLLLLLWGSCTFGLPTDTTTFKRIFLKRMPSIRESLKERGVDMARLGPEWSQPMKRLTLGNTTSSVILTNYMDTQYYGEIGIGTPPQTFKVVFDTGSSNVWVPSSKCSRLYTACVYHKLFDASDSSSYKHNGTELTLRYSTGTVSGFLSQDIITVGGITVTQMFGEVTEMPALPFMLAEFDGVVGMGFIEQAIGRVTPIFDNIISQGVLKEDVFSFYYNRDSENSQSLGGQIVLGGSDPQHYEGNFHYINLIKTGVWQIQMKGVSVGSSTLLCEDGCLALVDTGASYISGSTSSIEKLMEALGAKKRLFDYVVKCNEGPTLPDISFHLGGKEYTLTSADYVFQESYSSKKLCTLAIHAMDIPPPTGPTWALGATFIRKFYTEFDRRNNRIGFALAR
Description: Inhibition of Human plasma renin. It counts as cell-free. The gist of the method:
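Lyophilized human plasma containing 0.1% EDTA was used for angiotensin I generation with phenylmethanesulfonyl fluoride and maleate buffer pH 6.0. Inhibitor was added in a 1% Tween 80/water vehicle, followed by 90 min at 37 °C. Angiotensin I was measured by radioimmunoassay. Percent inhibition was taken against control tubes. IC50 was estimated graphically from 3-4 inhibitor concentrations on a semilog plot.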
As a reminder, the IC50 is the concentration needed to halve the response being measured. Turning to `CC[C@H](C)[C@H](NC(=O)[C@H](C)OC[C@H](CC(C)C)NC(=O)[C@H](Cc1cnc[nH]1)NC(=O)[C@H](Cc1ccccc1)NC(=O)[C@@H]1CCCN1C(=O)[C@H](Cc1cnc[nH]1)NC(=O)[C@@H]1CCCN1)C(=O)N[C@@H](Cc1cnc[nH]1)C(=O)N[C@H](CCCCN)C(=O)O`, the IC50 is 18 µM.

Turning to `CC[C@H](C)[C@H](NC(=O)[C@@H](NC[C@H](CC(C)C)NC(=O)[C@H](Cc1c[nH]cn1)NC(=O)[C@H](Cc1ccccc1)NC(=O)[C@@H]1CCCN1C(=O)[C@H](Cc1c[nH]cn1)NC(=O)[C@@H]1CCCN1)C(C)C)C(=O)N[C@@H](Cc1c[nH]cn1)C(=O)N[C@H](CCCCN)C(=O)O`, the midpoint of inhibition, the IC50, lay at 0.05 µM.

Take `CC[C@H](C)[C@H](NC(=O)[C@H](CC(C)C)OC[C@H](CC(C)C)NC(=O)[C@H](Cc1cnc[nH]1)NC(=O)[C@H](Cc1ccccc1)NC(=O)[C@@H]1CCCN1C(=O)[C@H](Cc1cnc[nH]1)NC(=O)[C@@H]1CCCN1)C(=O)N[C@@H](Cc1cnc[nH]1)C(=O)N[C@H](CCCCN)C(=O)O`: the IC50 was 1.8 µM.

As to `CC[C@H](C)[C@H](NC(=O)[C@@H](NCC(O)[C@H](CC(C)C)NC(=O)[C@H](Cc1c[nH]cn1)NC(=O)[C@H](Cc1ccccc1)OC[C@@H]1CCCN1C(=O)OC(C)(C)C)C(C)C)C(=O)NCc1ccccn1` (stereo not given in full), the concentration for half-maximal inhibition (IC50) was 2.3 µM.

Consider `CC[C@H](C)[C@H](NC(=O)CC(O)C(N)CC(C)CNC(=O)[C@H](Cc1c[nH]cn1)NC(=O)[C@H](Cc1ccccc1)OC[C@@H]1CCCN1C(=O)[C@H](Cc1c[nH]cn1)NC(=O)OC(C)(C)C)C(=O)N[C@@H](Cc1ccccc1)C(=O)OC` (stereo not given in full) (Boc-H[X1]H[X2]IF-OMe), for which inhibition was half-maximal at 440 µM (IC50).

On to `CC[C@H](C)[C@H](NC(=O)[C@@H](NCC(O)[C@H](CC(C)C)NC(=O)[C@H](Cc1cnc[nH]1)NC(=O)[C@H](Cc1ccccc1)NC(=O)[C@@H]1CCCN1C(=O)OC(C)(C)C)C(C)C)C(=O)NCc1ccccn1` (stereo not given in full), for which it took 0.36 µM to reach half-maximal inhibition (IC50).

Molecule `CC[C@H](C)[C@H](NC(=O)[C@@H](OC[C@H](CC(C)C)NC(=O)[C@H](Cc1c[nH]cn1)NC(=O)[C@H](Cc1ccccc1)NC(=O)[C@@H]1CCCN1C(=O)[C@H](Cc1c[nH]cn1)NC(=O)[C@@H]1CCCN1)C(C)C)C(=O)N[C@@H](Cc1c[nH]cn1)C(=O)N[C@H](CCCCN)C(=O)O` came in with an IC50 of 1.7 µM.

As to `CC[C@H](C)[C@H](NC(=O)CC(O)C(N)CC(C)CNC(=O)[C@H](Cc1cnc[nH]1)NC(=O)[C@H](Cc1ccccc1)OC[C@@H]1CCCN1C(=O)OC(C)(C)C)C(=O)N[C@@H](Cc1ccccc1)C(=O)OC` (stereo not given in full), inhibition was half-maximal at 2500 µM (IC50).

`CC[C@H](C)[C@H](NC(=O)CC(O)C(N)CC(C)CNC(=O)[C@H](Cc1cnc[nH]1)NC(=O)[C@H](Cc1ccccc1)OC[C@@H]1CCCN1C(=O)OC(C)(C)C)C(=O)NCc1ccccn1` (stereo not given in full) registered a concentration for half-maximal inhibition (IC50) of 140 µM.

`CC[C@H](C)[C@H](NC(=O)[C@@H](NCC(O)[C@H](CC(C)C)NC(=O)[C@H](Cc1c[nH]cn1)NC(=O)[C@H](Cc1ccccc1)OC[C@@H]1CCCN1C(=O)[C@H](Cc1ccccc1)NC(=O)OC(C)(C)C)C(C)C)C(=O)NCc1ccccn1` (stereo not given in full) yielded an IC50 of 1.6 µM.

The molecule `CC[C@H](C)[C@H](NC(=O)CC(O)C(N)CC(C)CNC(=O)[C@H](Cc1c[nH]cn1)NC(=O)[C@H](Cc1ccccc1)NC(=O)[C@@H]1CCCN1C(=O)OC(C)(C)C)C(=O)N[C@@H](Cc1ccccc1)C(=O)OC` (stereo not given in full) (Boc-PFH[X2]IF-OMe) had an IC50 of 5.8 µM.

On to `CC[C@H](C)[C@H](NC(=O)CC(O)C(N)CC(C)CNC(=O)[C@H](Cc1cnc[nH]1)NC(=O)[C@H](Cc1ccccc1)NC(=O)[C@@H]1CCCN1C(=O)OC(C)(C)C)C(=O)NCc1ccccn1` (stereo not given in full) (Boc-PFH[X2]I-{NHCH2(2-pyridyl)}), for which the IC50 is 4.1 µM.

Molecule `CC[C@H](C)[C@H](NC(=O)CC(O)C(N)CC(C)CNC(=O)[C@H](Cc1c[nH]cn1)NC(=O)[C@H](Cc1ccccc1)OC[C@@H]1CCCN1C(=O)[C@H](Cc1cn(C=O)c2ccccc12)NC(C)=O)C(=O)N[C@@H](Cc1ccccc1)C(=O)OC` (stereo not given in full) (Ac-W(For)[X1]H[X2]IF-OMe) returned an IC50 of 330 µM.

`CC[C@H](C)[C@H](NC(=O)CC(O)C(N)CC(C)CNC(=O)[C@H](Cc1cnc[nH]1)NC(=O)[C@H](Cc1ccccc1)OC[C@@H]1CCCN1C(=O)[C@H](Cc1cn(C=O)c2ccccc12)NC(=O)OC(C)(C)C)C(=O)N[C@@H](Cc1ccccc1)C(=O)OC` (stereo not given in full) (Boc-W(For)[X1]H[X2]IF-OMe) yielded an IC50 of 1000 µM.

As to `CC[C@H](C)[C@H](NC(=O)[C@@H](NCC(O)[C@H](CC(C)C)NC(=O)[C@H](Cc1cnc[nH]1)NC(=O)[C@H](Cc1ccccc1)OC[C@@H]1CCCN1C(=O)[C@H](Cc1cnc[nH]1)NC(=O)OC(C)(C)C)C(C)C)C(=O)NCc1ccccn1` (stereo not given in full), the IC50 is 3 µM.

Take `CC(C)[C@H](NC(=O)[C@H](Cc1ccccc1)NC(=O)[C@H](Cc1ccccc1)NC(=O)[C@H](Cc1ccccc1)NC(=O)[C@H](Cc1c[nH]cn1)NC(=O)[C@H](Cc1ccccc1)NC(=O)[C@@H]1CCCN1C(=O)[C@H](Cc1c[nH]cn1)NC(=O)[C@@H]1CCCN1)C(=O)N[C@@H](Cc1ccc(O)cc1)C(=O)N[C@@H](CCCCN)C(=O)O` [RIP] (H-PHPFHFFFVYK-OH): half-maximal inhibition (IC50) required 7 µM.

For the molecule `CC[C@H](C)[C@H](NC(=O)CC(O)C(N)CC(C)CNC(=O)[C@H](Cc1c[nH]cn1)NC(=O)[C@H](Cc1ccccc1)OC[C@@H]1CCCN1C(=O)[C@H](Cc1c[nH]cn1)NC(=O)OC(C)(C)C)C(=O)NCc1ccccn1` (stereo not given in full), inhibition was half-maximal at 100 µM (IC50).

Test system in the next test: not listed separately
Description: % compound remaining at 60 min in presence of degradative enzyme carboxypeptidase Y (in vitro). The gist of the method:
as §1
As for `CC(C)[C@H](NC(=O)[C@H](Cc1ccccc1)NC(=O)[C@H](Cc1ccccc1)NC(=O)[C@H](Cc1ccccc1)NC(=O)[C@H](Cc1c[nH]cn1)NC(=O)[C@H](Cc1ccccc1)NC(=O)[C@@H]1CCCN1C(=O)[C@H](Cc1c[nH]cn1)NC(=O)[C@@H]1CCCN1)C(=O)N[C@@H](Cc1ccc(O)cc1)C(=O)N[C@@H](CCCCN)C(=O)O` [RIP] (H-PHPFHFFFVYK-OH), the Remaining turned out to be 2%.
